In ChEMBL document CHEMBL1129668 (J Med Chem, 1996) one finds Selectivity and Ki data, which are given here for 18 compounds.

Test [1] has as its target Monoamine transporters; Norepininephrine & dopamine (Rattus norvegicus) (UniProt P23977+Q9WTR4). As to the kind of experiment: Selectivity for Dopamine and Norepinephrine transporters. The test is classed as protein assay.
In test [2] the target is Norepinephrine transporter (Rattus norvegicus, UniProt Q9WTR4). As to the kind of experiment: In vitro binding affinity towards Norepinephrine transporter rat cerebral cortical homogenates by [3H]nisoxetine displacement. Put shortly: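 Crude membrane fraction of rat frontoparietal cerebral cortex in 50 mM Tris-HCl (pH 7.4) with Na+, K+ (5 mM). Typically six concentrations in duplicate; curves computer-fit for IC50, converted to Ki = IC50/(1 + [L]/K_d).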

Test [3] has as its target Sodium-dependent dopamine transporter (Rattus norvegicus, UniProt P23977). The experiment in a line: In vitro binding affinity towards dopamine transporter in rat striatal membranes by […] displacement. The test is classed as cell membranes, Striatum, Membrane. Put shortly:
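Crude membranes of rat corpus striatum in Tris-citrate buffer (pH 7.4) with Na+ and Mg2+ (4 mM). Six concentrations, duplicate; computer-fit IC50 converted to Ki via Cheng–Prusoff relation using radioligand K_d.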

The target of test [4] is Monoamine transporters; serotonin & dopamine (Rattus norvegicus) (UniProt P31652+P23977). As to the kind of experiment: Selectivity for Dopamine and Serotonin transporters. The test is classed as protein assay.
Test [5] has as its target Sodium-dependent serotonin transporter (Rattus norvegicus, UniProt P31652). The experiment in a line: In vitro binding affinity towards serotonin transporter in rat cerebral cortical homogenates by [3H]paroxetine displacement.

Chain of Sodium-dependent serotonin transporter (P31652 whole entry): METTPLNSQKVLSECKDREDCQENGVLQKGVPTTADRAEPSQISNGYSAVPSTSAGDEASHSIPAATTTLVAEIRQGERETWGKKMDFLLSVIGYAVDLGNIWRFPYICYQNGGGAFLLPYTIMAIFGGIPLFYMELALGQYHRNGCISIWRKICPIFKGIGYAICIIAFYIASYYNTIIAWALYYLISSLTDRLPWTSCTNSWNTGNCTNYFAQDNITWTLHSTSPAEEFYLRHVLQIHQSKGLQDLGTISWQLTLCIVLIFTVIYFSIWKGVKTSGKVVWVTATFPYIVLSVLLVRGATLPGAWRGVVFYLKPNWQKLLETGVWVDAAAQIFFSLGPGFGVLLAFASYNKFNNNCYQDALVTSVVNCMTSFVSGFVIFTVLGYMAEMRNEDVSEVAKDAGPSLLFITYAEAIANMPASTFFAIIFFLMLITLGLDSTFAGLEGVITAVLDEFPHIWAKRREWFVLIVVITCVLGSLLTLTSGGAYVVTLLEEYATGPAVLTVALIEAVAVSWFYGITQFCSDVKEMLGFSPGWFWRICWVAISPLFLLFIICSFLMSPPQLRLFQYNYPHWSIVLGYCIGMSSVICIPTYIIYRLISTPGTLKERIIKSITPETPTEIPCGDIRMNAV
Chain of Monoamine transporters; serotonin & dopamine (Rattus norvegicus) (P23977 whole entry, looked up): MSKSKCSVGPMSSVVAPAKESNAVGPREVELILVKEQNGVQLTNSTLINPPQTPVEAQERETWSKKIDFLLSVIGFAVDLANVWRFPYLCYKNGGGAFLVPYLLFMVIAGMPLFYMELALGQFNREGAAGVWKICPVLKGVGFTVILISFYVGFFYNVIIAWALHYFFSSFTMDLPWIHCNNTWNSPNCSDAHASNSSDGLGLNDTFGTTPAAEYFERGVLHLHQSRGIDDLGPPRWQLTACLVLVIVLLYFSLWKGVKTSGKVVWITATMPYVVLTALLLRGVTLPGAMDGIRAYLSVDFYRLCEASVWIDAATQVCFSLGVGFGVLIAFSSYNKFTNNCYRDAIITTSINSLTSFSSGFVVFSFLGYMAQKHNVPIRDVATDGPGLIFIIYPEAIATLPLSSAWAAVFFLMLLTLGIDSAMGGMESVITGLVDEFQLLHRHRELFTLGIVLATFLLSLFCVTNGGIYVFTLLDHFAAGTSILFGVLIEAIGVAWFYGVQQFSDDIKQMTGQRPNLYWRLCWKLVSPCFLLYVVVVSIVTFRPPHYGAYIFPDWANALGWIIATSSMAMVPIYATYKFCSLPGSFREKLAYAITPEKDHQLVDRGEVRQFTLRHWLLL
Chain of Monoamine transporters; serotonin & dopamine (Rattus norvegicus) (P31652 whole entry, looked up): as the sequence (P31652 whole entry) above
Chain of Sodium-dependent dopamine transporter (P23977 whole entry): as the sequence (P23977 whole entry, looked up) above
Chain of Norepinephrine transporter (Q9WTR4 whole entry): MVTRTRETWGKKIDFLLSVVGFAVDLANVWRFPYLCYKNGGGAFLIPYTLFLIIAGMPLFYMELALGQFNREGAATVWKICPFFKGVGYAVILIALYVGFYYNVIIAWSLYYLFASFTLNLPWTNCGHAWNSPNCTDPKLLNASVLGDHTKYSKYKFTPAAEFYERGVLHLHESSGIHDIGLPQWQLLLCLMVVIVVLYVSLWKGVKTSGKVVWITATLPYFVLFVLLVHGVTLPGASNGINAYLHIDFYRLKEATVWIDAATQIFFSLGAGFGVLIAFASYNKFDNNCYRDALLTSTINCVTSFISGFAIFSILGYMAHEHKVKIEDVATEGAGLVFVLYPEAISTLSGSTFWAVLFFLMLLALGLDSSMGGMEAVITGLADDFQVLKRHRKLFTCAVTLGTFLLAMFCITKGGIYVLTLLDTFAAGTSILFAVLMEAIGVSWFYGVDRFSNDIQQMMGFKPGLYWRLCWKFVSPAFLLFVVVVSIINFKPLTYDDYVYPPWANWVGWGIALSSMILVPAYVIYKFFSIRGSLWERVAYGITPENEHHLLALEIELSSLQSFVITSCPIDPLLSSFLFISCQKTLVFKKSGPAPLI

The Ki is a measure of affinity in units of concentration, obtained from inhibition or displacement. In the case of `COC(=O)C1C(c2ccc(I)cc2)CC2CCC1N2CCCCl` (stereo unspecified), the Selectivity in test [1] was determined as 31; in test [4] it was 0.1. Besides, the values for the Ki in test [2], in test [3] and in test [5] were 96 nM, 3.1 nM and 0.32 nM, respectively.
As for `COC(=O)C1C(c2ccc(I)cc2)CC2CCC1N2CCF` (stereo unspecified), the Selectivity is 23.2 in test [1] and 0.035 in test [4]. Besides, the Ki stood at 93 nM in test [2], 4 nM in test [3] and 0.14 nM in test [5].
The like results for `CC(C)OC(=O)C1C(c2ccc(I)cc2)CC2CCC1N2CCF` (stereo unspecified) were, in that order, over 2300, 4.9, over 10000 nM, 4.4 nM and 21.7 nM.
For the compound `COC(=O)C1C(c2ccc(I)cc2)CC2CCC1N2CC(OC)OC` (stereo unspecified), the Selectivity in test [1] was determined as 16.2; in test [4], 0.249. Further, the results for the Ki in test [2], in test [3] and in test [5] were 110 nM, 6.8 nM and 1.69 nM, respectively.
For `COC(=O)C1C(c2ccc(I)cc2)CC2CCC1N2C(=O)C(C)C` (stereo unspecified), the values for the Selectivity in test [1] and in test [4] were over 4.8 and 0.049, respectively. The Ki in test [2] is over 10000 nM; in test [3] it was 2100 nM; in test [5], 102 nM.
Consider `COC(=O)C1C(c2ccc(I)cc2)CC2CCC1N2CCCF` (stereo unspecified), for which the Selectivity in test [1] was found to be 18; in test [4], 0.032. In addition, the values for the Ki in test [2], in test [3] and in test [5] were 63 nM, 3.5 nM and 0.11 nM, respectively.
On to `COC(=O)C1C(c2ccc(I)cc2)CC2CCC1N2CCCOS(C)(=O)=O` (stereo unspecified), for which the Selectivity was 138 in test [1] and 0.477 in test [4]. Besides, the Ki amounted to 5000 nM in test [2], 36.3 nM in test [3] and 17.3 nM in test [5].
The like results for `COC(=O)C1C(c2ccc(I)cc2)CC2CCC1N2CC(F)F` (stereo unspecified) were, in that order, over 330, 0.636, over 5000 nM, 15.1 nM and 9.6 nM.
The like results for `COC(=O)CN1C2CCC1C(C(=O)OC)C(c1ccc(I)cc1)C2` (stereo unspecified) were, in that order, 2.5, 0.068, 29.1 nM, 11.9 nM and 0.81 nM.
As for `COC(=O)C1C(c2ccc(I)cc2)CC2CCC1N2C` (stereo unspecified), the Selectivity in test [1] is 2; in test [4], 0.32. In addition, the Ki in test [2] was found to be 2.8 nM; in test [3], 1.4 nM.
For the compound `COC(=O)C1C(c2ccc(I)cc2)CC2CCC1N2CCCO` (stereo unspecified), the Selectivity was found to be 40.3 in test [1] and 0.463 in test [4]. Besides, the results for the inhibition constant Ki in test [2], in test [3] and in test [5] were 217 nM, 5.39 nM and 2.5 nM, respectively.
As to `COC(=O)C1C(c2ccc(I)cc2)CC2CCC1N2CC1CC1` (stereo unspecified), the Selectivity in test [1] was 45.6; in test [4], 0.302. Moreover, the Ki in test [2] was determined as 198 nM; in test [3], 4.3 nM; in test [5], 1.3 nM.
For `COC(=O)[C@@H]1C2CCC(C[C@@H]1c1ccc(I)cc1)N2CC(=O)N(C)C` (stereo partly specified) the same measures were 42.8, 0.524, 522 nM, 12.2 nM and 6.4 nM.
`COC(=O)[C@@H]1C2CCC(C[C@@H]1c1ccc(I)cc1)N2CCCN1C(=O)c2ccccc2C1=O` (stereo partly specified): the Selectivity stood at 8.1 in test [1] and 0.065 in test [4]. The Ki came to 73.7 nM in test [2], 9.1 nM in test [3] and 0.59 nM in test [5].
For `CC(C)OC(=O)C1C(c2ccc(I)cc2)CC2CCC1N2CCCF` (stereo unspecified), the results for the Selectivity in test [1] and in test [4] were 8300 and 40.6, respectively. In addition, the inhibition constant Ki turned out to be 10000 nM in test [2], 1.2 nM in test [3] and 48.7 nM in test [5].
On to `COC(=O)[C@H]1[C@@H](c2ccc(F)cc2)C[C@H]2CC[C@H]1N2C`, for which the Ki was found to be 635 nM in test [2] and 181 nM in test [5].
Turning to `COC(=O)C1C(c2ccc(I)cc2)CC2CCC1N2CCCBr` (stereo unspecified), the figures for the Selectivity in test [1] and in test [4] were 64.1 and 0.137, respectively. Also, the inhibitory constant (Ki) in test [2] amounted to 164 nM; in test [3] it was 2.56 nM; in test [5], 0.35 nM.
For `COC(=O)C1C(c2ccc(I)cc2)CC2CCC1N2CCCI` (stereo unspecified) the same measures were 129, 0.227, 5000 nM, 38.9 nM and 8.84 nM.
